# A selection: hits, their analogues and other compounds. The true share with any hit is near 2.9%.
# HTRA1 inhibitor: HTRA1 (human) protease inhibition. Q92743. recombinant HTRA1, FP-rhodamine activity-based probe, fluorescence polarization. inhibition, % at 5.96 µM. 340,000 tested, 0.5% active. AID 504803; in the data active = inhibition above about 36%
# Target sequence (Q92743 whole entry, looked up): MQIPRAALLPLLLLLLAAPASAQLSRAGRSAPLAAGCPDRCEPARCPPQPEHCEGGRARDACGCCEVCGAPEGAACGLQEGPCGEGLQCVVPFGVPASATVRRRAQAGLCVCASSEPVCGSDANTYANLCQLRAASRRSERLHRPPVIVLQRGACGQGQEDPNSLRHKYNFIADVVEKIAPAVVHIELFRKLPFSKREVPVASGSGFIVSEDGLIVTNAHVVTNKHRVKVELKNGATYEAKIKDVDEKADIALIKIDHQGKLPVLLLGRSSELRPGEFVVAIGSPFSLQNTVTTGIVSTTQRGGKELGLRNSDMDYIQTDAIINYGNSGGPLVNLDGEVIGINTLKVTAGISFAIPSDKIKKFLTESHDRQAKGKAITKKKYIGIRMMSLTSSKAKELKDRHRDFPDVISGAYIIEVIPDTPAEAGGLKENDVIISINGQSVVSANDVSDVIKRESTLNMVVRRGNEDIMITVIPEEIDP
# TCR-CD3 inh: blocks the human TCR-CD3 interaction. TAMRA-labeled TCR probe fluorescence, biochemical. inhibition, % at 9.4 µM. 360,000 tested, 0.37% active. AID 651800; in the data active = inhibition above about 19%;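 note: recombinant mutant TCR 2C K166C tagged with TAMRA read by polarization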
# mABHD4 FP: inhibits mouse alpha/beta hydrolase domain 4. Q8VD66. purified mABHD4, FP-Rh probe fluorescence polarization. inhibition, % at 8.92 µM. 370,000 tested, 0.54% active;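 active = inhibition exceeding the mean over every tested compound plus 3 SD, cut at about 30% in these data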
#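 Test system: mouse ABHD4 enzyme, wild type. Reagent: FP-Rh fluorescent activity-based probe, added after compound pre-incubation. Timing: pre-incubation 45 min, probe exposure 60 min, at 25 °C. Technique: FP readout, ex 525 nm / em 598 nm. Benchmarks: high control S159A mutant with DMSO, low control median of compound wells.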
# PAD4 FP inh: inhibitors of human PAD4 | Q9UM07 | recombinant PAD4, RCA probe fluorescence polarization | inhibition, % at 6.36 µM | 330,000 tested, 0.41% active | AID 485272;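 active = percent inhibition above a cutoff equal to the mean of all tested compounds plus 3 SD, cut at about 15% in these data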
# SIAE inh: inhibitors of human sialic acid acetylesterase SIAE; 370,000 tested, 0.69% active; inhibition, % at 9.66 µM; Q9HAT2; SIAE FP-Rh probe binding, fluorescence polarization;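 active = inhibition above a cutoff: mean of compounds within the control limits plus 3 SD of those, cut at about 17% in these data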
# PRMT1 inh: PRMT1 (human) inhibition, primary screen; Q99873; recombinant PRMT1, activity-based probe fluorescence polarization; inhibition, % at 2.79 µM; 370,000 tested, 1.3% active;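 active = inhibition above about 21% made by adding two undisclosed values, limit read from the data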
# PRMT1 confirm: confirmation of human PRMT1 inhibitors | AID 687036 | shares compounds with PRMT1 inh | 3,300 tested, 42% active | inhibition, % at 2.79 µM | recombinant His-PRMT1, activity-based probe fluorescence polarization;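 active = mean inhibition across replicates above the hit cutoff derived for the earlier primary screen, cut at about 22% in these data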
# A number is an active result; - = inactive; . = no result shown.
SMILES,HTRA1 inhibitor,TCR-CD3 inh,mABHD4 FP,PAD4 FP inh,SIAE inh,PRMT1 inh,PRMT1 confirm
COc1ccc(N2C(=O)CC(Nc3ccc(C)cc3)C2=O)cc1 (centres undefined),-,-,-,-,-,-,.
S=c1[nH]nc(-c2ccco2)n1/N=C/C(Cl)=C/c1ccccc1,-,-,-,-,-,25.6,-
CCCCCCCCc1nc(=S)[nH][nH]1,-,-,-,-,-,27.1,36.6
O=C1/C(=C\c2cc([N+](=O)[O-])ccc2O)SC(=S)N1Cc1ccc(Cl)cc1,-,-,-,-,-,26.1,33.2
COc1ccc(CN2CCN(Cc3c[nH]c4ccccc34)CC2)cc1,-,-,-,-,-,-,.
Cc1ccc(NC(=O)CC2SC3=NCCCN3C2=O)c(C)c1 (centres undefined),-,-,-,-,-,44.5,39.7
O=C(CCNc1ccc(F)cc1)c1cc2ccccc2o1,-,-,-,-,-,49,42
O=C(O)C1CSC(c2ccc(O)c([N+](=O)[O-])c2)N1 (centres undefined),-,-,-,.,-,-,.
c1ccc2c(c1)[nH]c1nc(SCCN3CCOCC3)nnc12,-,-,-,-,-,29.9,-
CC(C(=O)NC1C(=O)N2C(C(=O)O)=C(CSc3nnnn3C)CSC12)n1cc(Cl)cn1 (centres undefined),-,-,-,-,-,30.4,-
Cc1ccc(C(=O)N2CCC[C@@H]2C(=O)N2CCC[C@H]2C(=O)NCc2ccccc2)cc1,.,-,-,.,-,-,.
Cc1ccc(S(=O)(=O)CCCS(=O)(=O)c2ccc(C)cc2)cc1,-,-,-,-,-,-,.
O=C1c2ccccc2C(=O)N1c1cccc(-c2csc(Nc3ccc4c(c3)OCO4)n2)c1,.,.,.,-,.,.,.
Cc1cccc(N2C(=O)C=CC2=O)c1,-,-,-,.,-,70.9,87.6
CC(C)(C)c1nc2sc3c(c2c(=O)o1)CCCC3,-,-,-,-,-,-,.
COC(=O)C[C@H]1CC[C@H]2[C@H](COc3ccc(NS(=O)(=O)c4cccc(F)c4)cc3C(=O)N2C)O1,.,.,-,.,-,-,.
CCOC(=O)c1ccc(NC(=O)C(=O)NCc2ccc(/C=C(/C#N)C(=O)NCCOC)o2)cc1,-,-,-,-,-,-,.
CSc1ccc(/C=C/C(=O)c2ccc(NC(=O)C(C)C)cc2)cc1,-,-,-,-,-,-,.
COc1cc(-n2c(C)nc3cc(C(=O)N4CCCN(C(C)=O)CC4)ccc32)cc(OC)c1OC,.,.,-,.,-,-,.
COc1cc(OC)c(C2CC(=O)N3CN(c4ccccc4C)CSC3=C2C#N)cc1OC (centres undefined),.,-,-,-,-,29,80
C/C(CCc1oc2ccc(Cl)cc2c1-c1ccc(C)o1)=N\O,-,-,-,-,-,33,-
COc1cccc(N2C(=O)CC(N3CCC(C(N)=O)(N4CCCCC4)CC3)C2=O)c1 (centres undefined),-,-,-,-,-,53.6,-
Oc1ccc(N2CCN(CC(O)c3ccccc3)CC2)cc1 (centres undefined),-,-,-,-,-,28,-
CCCCN1CN2Cc3cc(OC)ccc3C2CS1(=O)=O (centres undefined),.,.,-,.,-,-,.
COc1cccc(NC=C2C(=O)OC3(CCCCC3)OC2=O)c1,-,-,-,-,-,-,.
SMILES,HTRA1 inhibitor,TCR-CD3 inh,mABHD4 FP,PAD4 FP inh,SIAE inh,PRMT1 inh,PRMT1 confirm
CC(C)(C)OC(=O)NC1CCN(c2nc(-c3ccc(Br)cc3)cs2)CC1,.,.,-,.,-,-,.
CCc1ccc(CCNC(=O)OC2CC3CC2[C@H]2CCCCN2C3)cc1 (some centres undefined),.,.,-,.,-,-,.
CCS(=O)(=O)C1=NN2C(=N)/C(=C\c3ccc(SCc4ccco4)o3)C(=O)N=C2S1,-,-,-,.,-,30,-
C=CCN1C(=O)[C@@H](CC(=O)NCc2cccs2)[C@]2(C(=O)OC)CCCCC=C12,.,.,-,.,-,-,.
CCCCCCC(=O)N(O)C1CC(=O)N(c2ccc(Cl)cc2)C1=O (centres undefined),-,-,-,-,-,50.9,84.1
O=C(O)CN1C(=O)/C(=C\c2cc([N+](=O)[O-])ccc2OCc2ccccc2Cl)SC1=S,-,-,-,-,-,-,.
COc1cc(/C=N/Nc2nc3ccccc3[nH]c2=O)ccc1O,-,-,-,-,-,-,.
O=C(NC1CCCCN(Cc2ccc(Cl)cc2)C1=O)C(c1ccccc1)c1ccccc1 (centres undefined),.,.,-,.,-,-,.
Cc1ccccc1N1CCN(C(=O)c2ccccc2NC(=O)/C=C\C(=O)O)CC1,-,-,-,-,-,26.8,-
COC(=O)C1=C(O)/C(=C\c2ccc(CNC(=O)C(=O)Nc3ccc(C)c(C)c3)o2)N=C1C,-,-,-,-,-,45.3,-
O=C(OCC(=O)N1CCN(C(=O)COC(=O)c2ccccc2NCCO)CC1)c1ccccc1NCCO,-,-,-,.,-,-,.
O=C(O)CNC(=O)CC1S/C(=N/N=C2\CSC(=O)N2)NC1=O (centres undefined),-,-,-,-,-,38.3,21.6
O=C(NN=Cc1ccc(O)cc1)c1cc(-c2ccc(Cl)cc2)n[nH]1,.,.,-,.,-,-,.
O=C(C1CCCN(C2CC(=O)N(c3ccc(Cl)cc3)C2=O)C1)N1CCCC1 (centres undefined),-,-,-,.,-,29.6,-
NC(=O)C1(N2CCCCC2)CCN(C2CC(=O)N(CCc3ccccc3)C2=O)CC1 (centres undefined),-,-,-,-,-,43.9,-
N#CCc1c(C#N)c(N)nc(Nc2ccccc2)c1C#N,-,-,-,-,-,40,-
CN(C1CCCC1)C1CCN(C(=O)CNC(=O)/C=C/c2ccccc2)CC1,-,-,-,-,-,-,.
COC(=O)[C@]12C[C@H](CC(=O)N3CCCC3)C(=O)N(Cc3ccc4c(c3)OCO4)C1=C[C@H](C(C)C)O[C@@H]2C1CC1,.,.,-,.,-,-,.
COc1ccc(-c2nc(CSCC(=O)NC3CCCc4ccccc43)c(C)o2)cc1 (centres undefined),-,-,-,-,-,29,26
Brc1ccc(C2=CSC3=NCCN23)cc1,-,-,-,-,-,30,-
O=C(/C=C/c1ccc(-c2ccccc2[N+](=O)[O-])o1)c1ccc(F)cc1,-,-,-,-,-,33.0,-
COC(=O)[C@]1(C)CCC[C@@]2(C)C3CC[C@@]4(C)C[C@]3(CCC21)CC(=O)N4 (some centres undefined),-,-,-,-,-,-,.
Cc1ccc(NC(=O)CN2C(=O)S/C(=C\c3ccc(C(=O)O)cc3)C2=O)cc1,-,-,-,-,-,-,.
COc1cc2cccc(OC)c(=O)c2c(OC)c1OC,-,-,-,-,-,-,.
CN1C(=O)CS(=O)c2ccc(C(=O)NC3CC3)cc21 (centres undefined),-,-,-,-,-,37.1,-
CCCCCCCCN1C(=O)N2Cc3ccc(C)cc3C2CS1(=O)=O (centres undefined),.,.,-,.,-,-,.
O=C(CSc1nc2sc3c(c2c(=O)n1-c1ccc(Cl)cc1)CCCC3)c1ccccc1Cl,.,.,-,.,-,-,.
COc1cc(/C=N/NC(=O)c2cccc(NC(=O)c3ccccc3C)c2)ccc1O,-,-,-,-,-,-,.
O=C1S/C(=C\C=C\c2ccco2)C(=O)N1c1ccc(O)cc1,-,-,-,-,-,31.4,-

# High-throughput results: PubChem BioAssay, The Scripps Research Institute Molecular Screening Center
